Key:
[1] = biological target: T1, Alpha-2 adrenergic receptor (Mus musculus) (UniProt P30545+Q01338+Q01337); assay: Agonist potency towards alpha-2 adrenergic receptor in the mouse isolated electrically stimulated vas deferens with reference to clonidine (prejunctional); format: functional, tissue-based
Method in brief: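 Mouse vas deferens from adult male MFI mice (>30 g), 0.5 g initial tension, in magnesium-free Krebs at 30 °C, gassed 95% O2/5% CO2. Field stimulation at 0.1 Hz with 3-ms pulses; voltage of 100-140 V set to give about 100 mg twitch, recorded isometrically. Repeated cumulative concentration-response curves to clonidine were run until ID50 values were consistent.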

[2] = biological target: T1, Alpha-2 adrenergic receptor (Mus musculus); assay: Antagonist potency towards alpha-2 adrenergic receptor in the mouse isolated electrically stimulated vas deferens with reference to idazoxan (prejunctional); format: functional, tissue-based
Method in brief: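 Mouse vas deferens (adult male MFI mice, >30 g) under 0.5 g tension in magnesium-free Krebs, 30 °C, 95% O2/5% CO2. Field stimulation at 0.1 Hz, 3-ms pulses, 100-140 V giving about 100 mg twitch, isometric recording. Twitches were inhibited by 110 nM clonidine in the Krebs.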

[3] = biological target: T2, Adrenergic receptor alpha-1 (Rattus norvegicus) (UniProt P15823+P23944+P43140); assay: Antagonist potency towards alpha-1 adrenergic receptor in the rat isolated anococcygeus with reference to pA2 idazoxan (postjunctional)
[4] = test system: Adrenergic receptor alpha-1 (Mus musculus); assay: Agonist potency towards alpha-1 adrenergic receptor in the mouse isolated electrically stimulated vas deferens with reference to phenylephrine (postjunctional)
[5] = biological target: T3, Adrenergic receptor alpha-2 (Rattus norvegicus, UniProt P22086+P19328+P22909); assay: Antagonist potency towards alpha-2 adrenergic receptor in the rat electrically stimulated vas deferens with reference to P-aminoclonidine; format: functional, tissue-based
T3 sequence (P22086 whole entry): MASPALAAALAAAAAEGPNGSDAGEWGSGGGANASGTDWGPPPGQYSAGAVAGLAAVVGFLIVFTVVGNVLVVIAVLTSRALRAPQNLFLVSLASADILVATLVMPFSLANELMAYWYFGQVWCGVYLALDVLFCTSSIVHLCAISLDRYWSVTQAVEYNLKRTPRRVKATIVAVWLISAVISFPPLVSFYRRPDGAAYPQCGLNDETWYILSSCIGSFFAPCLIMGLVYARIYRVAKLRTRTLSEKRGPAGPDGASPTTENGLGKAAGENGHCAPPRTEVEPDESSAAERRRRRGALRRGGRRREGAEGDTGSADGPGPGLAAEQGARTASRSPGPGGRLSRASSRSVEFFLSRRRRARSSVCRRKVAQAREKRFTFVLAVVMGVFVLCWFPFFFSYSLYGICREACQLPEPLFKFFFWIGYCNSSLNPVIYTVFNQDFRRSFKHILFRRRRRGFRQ
T3 sequence (P19328 whole entry): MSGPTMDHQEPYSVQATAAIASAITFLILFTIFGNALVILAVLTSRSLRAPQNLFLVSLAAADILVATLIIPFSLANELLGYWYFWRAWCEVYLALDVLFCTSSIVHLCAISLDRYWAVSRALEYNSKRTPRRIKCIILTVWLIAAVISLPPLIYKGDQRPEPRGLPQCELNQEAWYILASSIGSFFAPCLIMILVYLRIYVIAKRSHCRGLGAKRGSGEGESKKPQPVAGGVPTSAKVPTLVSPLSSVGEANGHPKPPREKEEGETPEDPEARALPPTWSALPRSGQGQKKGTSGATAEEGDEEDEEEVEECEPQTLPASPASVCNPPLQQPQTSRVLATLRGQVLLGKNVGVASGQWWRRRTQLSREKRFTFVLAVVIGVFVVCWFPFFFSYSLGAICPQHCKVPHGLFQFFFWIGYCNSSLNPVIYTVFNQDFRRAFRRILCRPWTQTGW
T3 sequence (P22909 whole entry): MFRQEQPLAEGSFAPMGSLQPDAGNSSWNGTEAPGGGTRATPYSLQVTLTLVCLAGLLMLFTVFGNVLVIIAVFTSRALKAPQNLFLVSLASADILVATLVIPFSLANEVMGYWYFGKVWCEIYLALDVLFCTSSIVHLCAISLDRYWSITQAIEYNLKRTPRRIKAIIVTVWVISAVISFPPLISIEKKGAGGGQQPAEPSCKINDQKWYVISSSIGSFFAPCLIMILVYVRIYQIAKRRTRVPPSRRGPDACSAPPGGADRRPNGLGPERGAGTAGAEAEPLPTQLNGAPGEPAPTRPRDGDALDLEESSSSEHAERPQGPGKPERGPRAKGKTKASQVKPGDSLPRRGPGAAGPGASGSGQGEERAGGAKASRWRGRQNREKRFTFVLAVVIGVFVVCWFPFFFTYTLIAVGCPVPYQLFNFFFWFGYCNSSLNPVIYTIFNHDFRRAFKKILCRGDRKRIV

[6] = biological target: T2, Adrenergic receptor alpha-1 (Rattus norvegicus); assay: Agonist potency towards alpha-1 adrenergic receptor in the rat isolated electrically stimulated vas deferens with reference to phenylephrine (postjunctional); format: functional, tissue-based
Method in brief: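 Vas deferens in Krebs solution (NaCl 118 mM, KCl 4.7 mM, CaCl2 2.5 mM, KH2PO4 1.2 mM, MgSO4 0.6 mM, NaHCO3 25 mM, dextrose 11.1 mM), gassed with 95% O2/5% CO2, at 30 °C. Intramural nerves stimulated with 3-ms rectangular pulses, 40 V, 0.1 Hz. Contractions recorded isometrically.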

[7] = biological target: T2, Adrenergic receptor alpha-1 (Rattus norvegicus); assay: Antagonist potency towards alpha-1 adrenergic receptor in the rat isolated electrically stimulated vas deferens with reference to pA2 idazoxan (postjunctional); format: functional, tissue-based
[8] = biological target: T4, Adrenergic receptor alpha-1 (Rattus norvegicus, UniProt P15823+P23944+P43140); assay: Antagonist potency towards alpha-1 adrenergic receptor in the rat electrically stimulated vas deferens with reference to phenylephrine; format: functional, tissue-based
T4 sequence (P15823 whole entry): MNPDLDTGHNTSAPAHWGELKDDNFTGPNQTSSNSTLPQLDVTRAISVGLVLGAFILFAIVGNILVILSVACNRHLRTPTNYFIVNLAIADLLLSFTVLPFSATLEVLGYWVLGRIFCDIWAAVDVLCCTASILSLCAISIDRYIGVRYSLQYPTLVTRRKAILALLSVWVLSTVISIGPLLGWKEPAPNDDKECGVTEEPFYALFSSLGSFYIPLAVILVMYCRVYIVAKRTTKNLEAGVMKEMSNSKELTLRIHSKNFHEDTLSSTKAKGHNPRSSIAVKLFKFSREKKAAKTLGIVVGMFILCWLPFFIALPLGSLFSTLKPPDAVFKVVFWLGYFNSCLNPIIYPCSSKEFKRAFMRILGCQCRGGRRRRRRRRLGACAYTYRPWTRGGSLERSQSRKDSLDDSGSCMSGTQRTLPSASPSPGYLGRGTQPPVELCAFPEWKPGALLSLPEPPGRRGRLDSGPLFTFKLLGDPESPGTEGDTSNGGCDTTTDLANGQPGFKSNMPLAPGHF
T4 sequence (P23944 whole entry): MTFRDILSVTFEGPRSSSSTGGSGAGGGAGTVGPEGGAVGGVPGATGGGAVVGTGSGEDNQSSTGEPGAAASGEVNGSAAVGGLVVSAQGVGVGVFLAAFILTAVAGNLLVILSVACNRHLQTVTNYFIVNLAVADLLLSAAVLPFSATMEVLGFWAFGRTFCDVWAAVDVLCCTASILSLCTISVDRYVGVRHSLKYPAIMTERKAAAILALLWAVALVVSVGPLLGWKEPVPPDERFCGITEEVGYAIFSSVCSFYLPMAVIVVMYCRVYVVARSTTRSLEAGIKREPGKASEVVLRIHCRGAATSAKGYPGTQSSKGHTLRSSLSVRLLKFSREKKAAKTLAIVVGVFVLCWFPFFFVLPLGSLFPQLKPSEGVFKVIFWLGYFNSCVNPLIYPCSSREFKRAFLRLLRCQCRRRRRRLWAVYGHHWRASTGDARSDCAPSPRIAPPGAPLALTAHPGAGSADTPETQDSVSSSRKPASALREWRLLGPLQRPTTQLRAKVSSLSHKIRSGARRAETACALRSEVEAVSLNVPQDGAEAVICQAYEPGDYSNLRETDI
T4 sequence (P43140 whole entry): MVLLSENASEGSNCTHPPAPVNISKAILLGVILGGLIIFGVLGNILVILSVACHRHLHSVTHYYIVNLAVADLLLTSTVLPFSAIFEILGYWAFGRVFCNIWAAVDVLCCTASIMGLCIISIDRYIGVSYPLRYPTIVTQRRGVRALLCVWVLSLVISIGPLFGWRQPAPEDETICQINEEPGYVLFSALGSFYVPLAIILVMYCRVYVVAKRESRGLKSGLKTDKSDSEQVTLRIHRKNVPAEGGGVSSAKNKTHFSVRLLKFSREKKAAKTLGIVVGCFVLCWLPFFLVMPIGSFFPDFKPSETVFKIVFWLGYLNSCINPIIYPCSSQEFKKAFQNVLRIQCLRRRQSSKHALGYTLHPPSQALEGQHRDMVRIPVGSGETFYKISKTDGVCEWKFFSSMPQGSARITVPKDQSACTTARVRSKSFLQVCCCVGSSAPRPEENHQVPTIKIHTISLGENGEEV

[9] = test system: Adrenergic receptor alpha-1 (Rattus norvegicus); assay: Agonist potency towards alpha-1 adrenergic receptor in the rat isolated anococcygeus with reference to phenylephrine (postjunctional)
[10] = test system: Adrenergic receptor alpha-1 (Rattus norvegicus); assay: Antagonist potency towards alpha-1 adrenergic receptor in the rat isolated anococcygeus with reference to pA2 idazoxan (postjunctional)
[11] = species on record: Rattus norvegicus; assay: Agonist potency of phenylephrine in rat isolated anococcygeus muscle; format: functional, Muscle tissue

Row | Potency [1] | Potency [2] | Potency [3] | Potency [4] | pA2 [5] | pA2 [8] | Potency [9] | Potency [10] | SMILES | Potency [6] | Potency [7] | pD2 [11]
1 | 0 | 0.0021 | 0.063 | 0 | – | – | – | – | COC(Oc1ccc(Cl)c(Cl)c1)C1=NCCN1 (configuration not stated) | – | – | –
2 | 0 | 0.033 | 0.52 | 0 | – | – | – | – | CCN(CC)CC1COc2ccccc2O1 (configuration not stated) | – | – | –
3 | 0 | 0.00065 | – | – | 5.19 | < 4.48 | 0 | < 0.012 | COC1(CN2CCCCC2)COc2ccccc2O1 (configuration not stated) | – | – | –
4 | 0 | 11.3 | – | – | 9.92 | 7.43 | – | – | COC1(C2=NCCN2)COc2ccccc2O1 (configuration not stated) | 0 | 8.3 | –
5 | 0 | 0.0037 | < 0.012 | 0 | – | – | – | – | CCN(CC)CC1(OC)COc2ccccc2O1 (configuration not stated) | – | – | –
6 | – | – | – | – | – | – | – | – | CNC[C@H](O)c1cccc(O)c1 [PHENYLEPHRINE] | – | – | 6.54

Row | SMILES | Potency [1] | Potency [2] | Potency [3] | Potency [4] | pA2 [5] | pA2 [8] | Potency [9] | Potency [10] | Potency [6] | Potency [7] | pD2 [11]
7 | c1ccc2c(c1)OCC(CN1CCCCC1)O2 (configuration not stated) [PIPEROXAN] | 0 | 0.29 | – | – | 7.54 | – | – | – | 0 | 4.8 | –
8 | c1ccc2c(c1)OCC(C1=NCCN1)O2 (configuration not stated) | 0 | 1 | – | – | – | – | – | – | 0 | 1 | –
9 | Clc1ccc(OCC2=NCCN2)cc1Cl | < 0.0008 | 0.018 | – | – | – | – | – | – | 0.16 | – | –

— ChEMBL document CHEMBL1123457, “Effect of methoxy substitution on the adrenergic activity of three structurally related alpha 2-adrenoreceptor antagonists” (J Med Chem, 1986)
